# KCC2 mod: KCC2 (human) Cl- transport modulation. Q9H2X9. KCC2 cells, thallium flux FluoZin-2 fluorescence. B-score of Tl+ flux slope (higher = more flux/activation; lower = inhibition) at 10 µM. 190,000 tested, 2.2% active;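 active = thallium flux slope and its plate-corrected score both differing from the plate sample mean at a set confidence after two filtering rounds, in either direction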;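 note: slope of fluorescence scaled to starting intensity during 10 to 20 s after thallium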
# Target sequence (Q9H2X9 whole entry, looked up): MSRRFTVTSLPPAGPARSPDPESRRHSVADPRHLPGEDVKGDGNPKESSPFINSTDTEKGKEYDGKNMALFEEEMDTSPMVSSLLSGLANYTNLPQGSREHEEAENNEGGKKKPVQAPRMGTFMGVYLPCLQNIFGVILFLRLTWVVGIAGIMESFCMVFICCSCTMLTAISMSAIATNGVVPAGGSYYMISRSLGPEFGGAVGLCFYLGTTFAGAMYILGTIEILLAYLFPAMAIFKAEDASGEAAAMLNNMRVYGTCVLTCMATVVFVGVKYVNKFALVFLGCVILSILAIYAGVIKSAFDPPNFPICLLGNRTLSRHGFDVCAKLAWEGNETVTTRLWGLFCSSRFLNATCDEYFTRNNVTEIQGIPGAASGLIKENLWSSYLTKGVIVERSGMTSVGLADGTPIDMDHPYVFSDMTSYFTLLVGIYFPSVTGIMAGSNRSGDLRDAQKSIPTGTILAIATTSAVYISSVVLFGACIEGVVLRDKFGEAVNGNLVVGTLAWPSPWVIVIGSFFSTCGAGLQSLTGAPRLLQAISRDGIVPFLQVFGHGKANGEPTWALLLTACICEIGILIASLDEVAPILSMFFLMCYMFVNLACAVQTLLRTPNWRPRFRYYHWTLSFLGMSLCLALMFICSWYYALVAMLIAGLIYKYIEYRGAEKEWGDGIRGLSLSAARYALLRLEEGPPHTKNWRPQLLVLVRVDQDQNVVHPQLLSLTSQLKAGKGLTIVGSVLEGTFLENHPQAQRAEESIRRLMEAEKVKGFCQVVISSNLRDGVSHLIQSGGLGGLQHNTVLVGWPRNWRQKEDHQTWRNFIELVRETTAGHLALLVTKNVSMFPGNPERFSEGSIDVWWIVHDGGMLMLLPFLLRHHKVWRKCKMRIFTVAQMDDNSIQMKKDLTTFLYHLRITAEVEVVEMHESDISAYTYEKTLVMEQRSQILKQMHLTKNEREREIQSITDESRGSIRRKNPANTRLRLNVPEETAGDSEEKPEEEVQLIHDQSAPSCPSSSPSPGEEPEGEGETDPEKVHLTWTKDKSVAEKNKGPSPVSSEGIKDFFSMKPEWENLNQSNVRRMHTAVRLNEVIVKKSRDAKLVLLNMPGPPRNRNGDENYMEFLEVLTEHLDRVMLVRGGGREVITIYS
# CHT block: human CHT choline transport inhibition; CHT-expressing cells, membrane potential dye, choline response; active compounds read low; B-score at 10 µM; 310,000 tested, 0.86% active; AID 488975;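 active = B-score over 3 SD under the library average, and starting fluorescence ratio not unusually high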;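 note: choline stimulus applied at its EC90 after an EC20 pre-addition; B-score computed on integrated fluorescence ratio after choline addition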
# CHT allo act: allosteric activators of human choline transporter CHT; Q9GZV3; CHT-expressing cells, membrane potential dye, choline EC20; active compounds read high; LV-AA mutant CHT in HEK293 cells; B-score at 10 µM; 310,000 tested, 0.49% active; AID 488977;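 active = initial fluorescence not abnormally high and integrated response B-score, plate-corrected, over 3 SD above library mean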
# Rad51 HR inh: blocks human Rad51 in homologous recombination | Q06609 | hRad51 DNA strand exchange, fluorescence dequenching | inhibition, % at 10 µM | 200,000 tested, 0.085% active | AID 1385;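 active = inhibition above 40% at the single screening dose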;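 note: 0% = DMSO control wells and 100% = blanks with heterologous ssDNA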
#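 Test system: preformed human Rad51 ssDNA filaments. Compound dosing: single dose, 10 µM final compound. Incubation: filaments 15 min 37 °C, then compound 30 min. Technique: FRET fluorescence dequenching, excitation 485 nm, emission 520 nm. Read-out basis: percent inhibition from fluorescence, normalised to plate control and blank means. Benchmarks: plate controls and plate blanks.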
# KCC2 sec1: KCC2 (human) modulation, secondary assay. shares compounds with KCC2 mod. HEK293-KCC2, thallium flux, FluoZin2 fluorescence; active compounds read high. normalised thallium flux (F/F0 slope) at 10 µM. 3,700 tested, 15% active;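 active = thallium flux slope above the same plate's solvent-only control mean plus 3 SD; inconclusive = the two replicate wells disagree; inactive = no significant difference from solvent-only control wells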
# KCC2 bumet counter: thallium flux persisting under bumetanide in KCC2 cells, counter-screen secondary assay | 3,700 tested, 49% active | shares compounds with KCC2 mod | AID 1714 | normalized thallium flux at 10 µM | HEK293-KCC2 + bumetanide/ouabain, thallium flux FluoZin2; active compounds read high;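 active = thallium entry rate above the same plate's blocked-transporter control wells by more than 3 SD; inconclusive = the two repeat wells disagree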;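 note: raw slope of fluorescence over initial fluorescence between 10 and 20 s after thallium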
# KCC2 secondary2: confirmation of human KCC2 transport modulators. shares compounds with KCC2 mod. HEK293-KCC2, thallium flux FluoZin2 fluorescence; actives lie on both sides; F/F0 rise rate, 10–20 s post-thallium. normalized thallium flux at 10 µM. 3,700 tested, 23% active;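 active = thallium flux slope more than 3 SD above or below the plate's solvent-only control mean, mostly below; inconclusive = the two repeat wells disagreed; inactive = no significant shift from solvent-only controls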;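 note: raw slope with 0.1% DMSO as baseline and bumetanide as block control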
# HEK293 Tl flux: parental HEK flux effect, counter-screen; shares compounds with KCC2 mod; HEK293 parental cells, thallium flux FluoZin2, ouabain; baseline-ratio fluorescence slope, 10–20 s after thallium; thallium flux rate (normalised fluorescence) at 10 µM; 3,700 tested, 46% active;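 active = thallium flux rate significantly above the same plate's solvent-only control wells, beyond their mean plus 3 SD; inconclusive = the two replicate wells gave conflicting results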
# KCC2 ouabain: confirmation of human KCC2 modulators with ouabain; shares compounds with KCC2 mod; HEK293-KCC2, thallium flux FluoZin2 fluorescence; bidirectional: low = inhibitor, high = activator; raw Tl+ flux slope (below DMSO = inhibition, above = activation) at 10 µM; 3,700 tested, 48% active;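 active = thallium flux slope beyond 3 SD from same-plate DMSO control mean in most replicates, usually higher, sometimes lower; inconclusive = repeat tests gave conflicting results; inactive = no significant difference from controls in most replicates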;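 note: slope of initial-normalized fluorescence between seconds 10 and 20 after thallium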
# HEK293 Tl flux2: parental HEK flux effect, counter-screen 2; shares compounds with KCC2 mod; HEK293 parental, thallium flux FluoZin-2 fluorescence slope; thallium flux slope at 10 µM; 3,700 tested, 33% active; AID 1718;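 active = thallium flux slope above the same plate's solvent-control mean plus 3 SD in both duplicate wells; inconclusive = duplicate wells that disagreed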;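 note: run without ouabain in cells lacking the KCC2 cotransporter; slope of fluorescence scaled to its starting value between 10 and 20 s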
# * marks the source's active call; other numbers are inactive results; i = inactive; u = inconclusive; x = not tested or not shown. Shown are actives, neighbours in structure and some others; about 2.6% of the full set was active somewhere.
SMILES,KCC2 mod,CHT block,CHT allo act,Rad51 HR inh,KCC2 sec1,KCC2 bumet counter,KCC2 secondary2,HEK293 Tl flux,KCC2 ouabain,HEK293 Tl flux2
Cn1c(C(=O)N2CCC(C(N)=O)CC2)cc2cc(Cl)ccc21,x,i,i,x,x,x,x,x,x,x
Cc1ccc(S(=O)(=O)Nc2cc(C(=O)Nc3cc(C)cc(C)c3)ccc2Cl)cc1,-0.77,i,i,-17,x,x,x,x,x,x
CCOc1ccc(S(=O)(=O)N2CCC(C(=O)N3CCc4ccccc4C3)CC2)cc1,x,i,i,x,x,x,x,x,x,x
c1ccc(CNc2ncnc3sc4c(c23)CCC4)nc1,-4.2*,i,i,2,0.0097,0.0049,0.032,0.0059*,0.021,0.01
c1ccc(Cn2c(SCc3nc4ccccc4s3)nnc2-c2ccco2)cc1,-3.4*,i,i,-8,0.0063,u,0.027*,0.0053*,u,0.0076*
CC(=O)Nc1ccc(NC(=O)c2ccc(CSc3ccccc3)o2)cc1,-4.1*,i,i,-9,0.0062,0.0072,0.025*,0.0071,0.015*,u
Cc1cc(C)c(C#N)c(SCS(=O)Cc2ccc(Cl)cc2)n1 (stereo not drawn),-2.4,i,i,2,x,x,x,x,x,x
CCS(=O)(=O)n1nc(-c2ccco2)nc1N,0.073,i,i,3,x,x,x,x,x,x
CCCCCCCCCCOC(=O)Cn1c(COc2ccc(Cl)cc2)[n+](C)c2ccccc21,x,i,i,x,x,x,x,x,x,x
COc1ccc(C2c3ccc4ccccc4c3Oc3ncn(CCN(C)C)c(=N)c32)cc1 (stereo not drawn),x,i,i,x,x,x,x,x,x,x
CCOCc1nnc(NC(=O)C2c3ccccc3Oc3ccccc32)s1,0.27,i,i,2,x,x,x,x,x,x
CN(C)CCn1c(NCc2ccc3c(c2)OCO3)nc2ccccc21,x,i,i,x,x,x,x,x,x,x
Cc1cc(C)n(C(=O)CCCn2cc([N+](=O)[O-])cn2)n1,-0.47,i,i,x,x,x,x,x,x,x
COC(=O)C1CC(O)CN1S(=O)(=O)c1cccs1 (stereo not drawn),0.64,i,i,-3,x,x,x,x,x,x
CC(C(=O)N=c1sc2ccccc2n1C)N1C(=O)C2CC=CCC2C1=O (stereo not drawn),x,i,i,4,0.0072,u,u,0.0073,u,0.011
C=CCn1c(O)c(N=NC(=S)Nc2ccc(OC)cc2)c2ccccc21,53*,i,i,x,0.0065,0.061*,0.064*,0.059*,0.058*,0.05*
COc1cc2c(cc1OC)C(C)N(C(=S)NC(=O)c1ccccc1)CC2 (stereo not drawn),21*,i,i,4,u,0.062*,0.043*,0.041*,0.049*,0.029*
Cn1c(=O)c2c(O)c([N+](=O)[O-])c(=O)n(C)c2n(C)c1=O,0.39,i,i,10,x,x,x,x,x,x
O=C(NC(=S)Nc1ccccc1O)c1ccc(Cl)cc1Cl,5.2*,i,i,1,0.0074,0.013*,0.033,0.013*,u,0.013*
CCc1cc(Cn2nc(-c3ccccc3)cc2C(=O)NCc2ccccc2OC)on1,x,i,i,x,x,x,x,x,x,x
COc1cc(NC(=O)c2cccnc2)c(Cl)cc1NC(=O)c1ccccc1,x,i,i,x,x,x,x,x,x,x
Cc1ccc([C@@H]2CC=C(C(=O)O)[C@H](c3ccc(F)cc3)N2S(=O)(=O)c2ccc(C)cc2)cc1,x,i,i,x,x,x,x,x,x,x
O=c1oc2ccccc2c(Nc2ccc(F)cc2)c1[N+](=O)[O-],-3.4*,i,i,14,0.0058,0.0046,0.029,0.0063*,0.017,u
Cc1ccc(C)c(N2CCN(C(=O)CCS(=O)(=O)c3ccc4c(c3)CCN4C(=O)C3CC3)CC2)c1,x,i,i,x,x,x,x,x,x,x
Oc1csc(Cc2nc(-c3ccc4ccccc4c3)cs2)n1,x,i,i,-4,0.016,u,0.027,0.0073,0.016,0.01
SMILES,KCC2 mod,CHT block,CHT allo act,Rad51 HR inh,KCC2 sec1,KCC2 bumet counter,KCC2 secondary2,HEK293 Tl flux,KCC2 ouabain,HEK293 Tl flux2
O=C(Nc1nnc(-c2ccc(Cl)cc2)o1)Nc1ccccc1Cl,3.5*,i,i,0,0.0092,0.026*,0.035,u,0.026,u
COc1cccc(C(c2nnnn2Cc2ccccc2)N2CCN(C(=O)c3ccco3)CC2)c1OC (stereo not drawn),-0.54,i,i,7,x,x,x,x,x,x
CCCN(CCC)S(=O)(=O)c1ccc(C(=O)Nc2nnc(-c3cc(OC)cc(OC)c3)o2)cc1,10*,i,i,x,0.009,0.021*,0.036,u,0.029*,0.013
CCCCCCCCCC(=O)NNC(=O)c1c(O)c2ccccc2n(CC)c1=O,5.2*,i,i,2,0.0064,0.016*,0.03,0.016*,0.024*,0.015*
COC(=O)c1ccccc1NC(=S)NC(=O)COc1ccc(C(C)C)cc1,9.7*,i,i,x,0.011,0.017*,0.035,0.019*,0.036*,0.012
O=C(NNC(=S)NC(=O)c1ccccc1[N+](=O)[O-])c1ccccc1[N+](=O)[O-],-0.41,i,i,-7,x,x,x,x,x,x
C/C(=N\NC(=S)NC1CCCCC1)c1cccs1,57*,i,i,-6,0.0048,0.053*,0.043*,0.027*,0.048*,0.029*
COc1ccc(N2CCN(C(=O)c3ccc(Br)o3)CC2)cc1,x,i,i,x,x,x,x,x,x,x
COc1ccc(S(=O)(=O)NC(C)C(=O)Nc2ccc3c(c2)OCO3)cc1OC (stereo not drawn),x,i,i,x,x,x,x,x,x,x
Cc1cccc(NC(=O)CSc2nnc([C@@H](N)Cc3ccccc3)o2)c1C,-2.5,i,i,6,x,x,x,x,x,x
COc1ccc(-c2coc3cc(OC)cc(O)c3c2=O)cc1,0.0058,i,i,x,x,x,x,x,x,x
O=C(N/N=C/c1ccc2c(c1)OCO2)c1ccc2ccccc2n1,4.9*,i,i,2,0.017,0.018*,0.032,0.012*,0.02*,0.016*
Cc1cccc(NC(=O)COC(=O)c2ccccc2SCC(=O)N2CCCC2)c1,x,i,i,x,x,x,x,x,x,x
Cc1ccc(NC(=S)N/N=C2\CCCCC2C)cc1 (stereo not drawn),6.9*,i,i,1,0.0059,0.032*,0.039*,0.02*,0.033*,0.022*
